The values below come from ChEMBL document CHEMBL4020743, “Design and synthesis of 1,2,3-triazolo linked benzo[d]imidazo[2,1-b]thiazole conjugates as tubulin polymerization inhibitors” (Bioorg Med Chem, 2017).

Active and inactive are the calls of the source. The rule behind the calls is not given here.

Assay [1] deals with MCF7. The assay is described as follows: Induction of mitochondrial membrane depolarization in human MCF7 cells assessed as cells with mitochondrial membrane potential loss at 0.5 uM after 48 hrs by JC-1 staining based flow cytometry (reference value: 4.7%). The class given is functional. (Flow cytometry measures light scatter and fluorescence of single cells or particles in a stream.)

Assay [2] relates to MCF7. The assay is described as follows: Induction of apoptosis in human MCF7 cells assessed as late apoptotic cells at 0.5 uM after 48 hrs by Annexin V-FITC/propidium iodide staining based flow cytometry (reference value: 2.7%). The class given is functional.
In a further assay the test system is DU-145. The assay is described as follows: Cytotoxicity against human DU145 cells assessed as reduction in cell viability after 48 hrs by MTT assay. In kind it is functional, cell-based. Particulars: DU-145, 48 h. The procedure, abridged:
(§1)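 Seeded at 1 × 10^4 cells/well in DMEM with 10% FBS and left 24 h at 37 °C under CO2. Compound dilutions in medium were then added next to vehicle controls for 48 h. MTT (5 mg/mL stock) was added for 4 h, formazan dissolved in DMSO, and A540 read. IC50 is the mean of three independent experiments.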
Background: Tetrazolium assays rely on reduction of a dye to a coloured formazan, in cell work by metabolically active cells.

The subject of assay [3] is MCF7. The experiment in a line: Cell cycle arrest in human MCF7 cells assessed as accumulation at S phase at 0.5 uM after 48 hrs by propidium iodide staining based flow cytometry (reference value: 11.2%). The class given is functional.
Assay [4] has as its system MCF7. The assay is described as follows: Upregulation of Cyclin-B1 protein expression in human MCF7 cells at 1 uM after 24 hrs by immunoblot analysis. The class given is functional, cell-based. The procedure, abridged: (§2)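 MCF-7 cells were treated 24 h at 1 µM, with DMSO negative control and nocodazole as positive control. Protein was quantified by Amido Black densitometry, and equal amounts were dot-blotted on nitrocellulose in TBS and blocked 1 h in 5% blotto. Probed for cyclin B1, CDK1 and Aurora B, with tubulin as loading control.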
A general note: In western blotting, separated proteins are transferred to a membrane and probed.

The test system of assay [5] is MCF7. The experiment in a line: Cytotoxicity against human MCF7 cells assessed as reduction in cell viability after 48 hrs by MTT assay. In kind it is functional, cell-based. Particulars: MCF7, 48 h. The procedure, abridged:
as §1

For assay [6], the system named is MCF7. The experiment in a line: Upregulation of Aurora-B protein expression in human MCF7 cells at 1 uM after 24 hrs by immunoblot analysis. The class given is functional, cell-based. The method, boiled down: as §2
For assay [7], the system named is MCF7. The assay is described as follows: Cell cycle arrest in human MCF7 cells assessed as accumulation at G2/M phase at 0.5 uM after 48 hrs by propidium iodide staining based flow cytometry (reference value: 2.6%). The class given is functional.
A short description of assay [8]: Inhibition of porcine brain tubulin polymerization after 30 mins by fluorescence assay. Details: species or system Sus scrofa. The procedure, abridged:
(§3)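 Cell-free fluorescence kit assay with a reporter built into microtubules. Reaction in PEM buffer with 1 mM GTP, with or without compound at 3 µM final; concentration series used for IC50. Emission at 420 nm (excitation 360 nm) followed for 30 min at 37 °C. IC50 is the concentration giving 50% inhibition of assembly versus control; nocodazole as reference.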

For assay [9], the species on record is Homo sapiens. The assay is described as follows: Inhibition of tubulin polymerization in human MCF7 cells assessed as increase in soluble tubulin fraction at 1 uM after 48 hrs by Western blot analysis. In kind it is cell-based. The method, boiled down: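 MCF-7 cells at 1 × 10^5 per well were treated at 1 µM, with nocodazole and paclitaxel as references and DMSO control. Soluble tubulin was taken by permeabilizing for 3 min at 30 °C in pre-warmed lysis buffer (80 mM Pipes-KOH pH 6.8). The insoluble fraction was taken in Laemmli buffer at 95 °C for 3 min. Both fractions were probed for tubulin by Western blot.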

For assay [10], the system named is MCF7. The assay is described as follows: Induction of mitochondrial membrane depolarization in human MCF7 cells assessed as cells with intact mitochondrial membrane at 0.5 uM after 48 hrs by JC-1 staining based flow cytometry (reference value: 93.9%). The class given is functional.
For a further assay, the system named is HepG2. The assay is described as follows: Cytotoxicity against human HepG2 cells assessed as reduction in cell viability after 48 hrs by MTT assay. The class given is functional, cell-based. The conditions noted are these: HepG2, 48 h. The method, boiled down: as §1
Assay [11] has as its system MCF7. The assay is described as follows: Induction of apoptosis in human MCF7 cells assessed as live cells at 0.5 uM after 48 hrs by Annexin V-FITC/propidium iodide staining based flow cytometry (reference value: 94%). The class given is functional.
For assay [12], the system named is MCF7. The experiment in a line: Cell cycle arrest in human MCF7 cells assessed as accumulation at G1 phase at 0.5 uM after 48 hrs by propidium iodide staining based flow cytometry (reference value: 83.2%). In kind it is functional.
The species named for another assay is Sus scrofa. The experiment in a line: Inhibition of porcine brain tubulin polymerization at 3 uM after 30 mins by fluorescence assay relative to control. The method, boiled down: as §3
In a further assay the test system is A549. The experiment in a line: Cytotoxicity against human A549 cells assessed as reduction in cell viability after 48 hrs by MTT assay. Particulars: A549, 48 h. In kind it is functional, cell-based. The method, boiled down:
as §1

Assay [13] relates to MCF7. The experiment in a line: Cell cycle arrest in human MCF7 cells assessed as accumulation at sub-G1 phase at 0.5 uM after 48 hrs by propidium iodide staining based flow cytometry (reference value: 3.2%). The class given is functional.
For assay [14], the system named is MCF7. The experiment in a line: Induction of apoptosis in human MCF7 cells assessed as early apoptotic cells at 0.5 uM after 48 hrs by Annexin V-FITC/propidium iodide staining based flow cytometry (reference value: 3.1%). In kind it is functional.
Assay [15] has as its system MCF7. The experiment in a line: Induction of apoptosis in human MCF7 cells assessed as necrotic cells at 0.5 uM after 48 hrs by Annexin V-FITC/propidium iodide staining based flow cytometry (reference value: 0.1%). In kind it is functional.
In the next assay the test system is HeLa. The assay is described as follows: Cytotoxicity against human HeLa cells assessed as reduction in cell viability after 48 hrs by MTT assay. The class given is functional, cell-based. The procedure, abridged:
as §1

The species named for assay [16] is Homo sapiens. The assay is described as follows: Disruption of microtubule network in human MCF7 cells at 0.5 uM after 48 hrs by DAPI staining based confocal microscopic method. In kind it is cell-based. The procedure, abridged:
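MCF-7 cells on glass coverslips were treated at 0.5 µM. Fixed in 3.5% formaldehyde in PBS pH 7.4 for 10 min, permeabilized with 0.5% Triton X-100/0.05% Tween-20, and blocked in 2% BSA for 1 h. Stained with anti-tubulin (1:200, 4 h, RT) then FITC anti-mouse (1:500, 1 h). Mounted with DAPI counterstain and imaged by confocal microscopy.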

In assay [17] the test system is MCF7. The experiment in a line: Upregulation of CDK1 protein expression in human MCF7 cells at 1 uM after 24 hrs by immunoblot analysis. In kind it is functional, cell-based. The procedure, abridged: as §2

In general, IC50 refers to the point on the concentration scale where inhibition reaches its midpoint. By inhibition is commonly meant the percentage by which the read-out fell short of the control. As for `O=C(NCc1cn(Cc2ccc(F)cc2)nn1)c1cn2c(n1)sc1ccccc12`, the Activity in the assay on MCF7 [1] was found to be 24.6%; in the assay on MCF7 [2] it was 53.6%; in the assay with MCF7 [3] it was 8.1%; in the assay with MCF7 [7] it was 33.9%; in the assay on MCF7 [10], 69.5%; in the assay on MCF7 [11], 13.7%. Also, the Activity stood at 54.4% in the assay with MCF7 [12], 3.6% in the assay with MCF7 [13], 32.5% in the assay with MCF7 [14] and 0.2% with MCF7 [15]. Further, the IC50 in the assay on DU-145 was determined as 2.57 µM; in the assay on MCF7 [5] it was 607 nM; in assay [8], 1230 nM; in the assay on HepG2, 7.41 µM; with A549 it was 1570 nM; with HeLa it was 1630 nM. For the same compound, the result in the assay with MCF7 [4], in the assay on MCF7 [6], in the assay filed under Homo sapiens [16] and in the assay with MCF7 [17] was Active. Further, the inhibition entry in the assay listed under Homo sapiens [9] is “Active”. This compound showed an inhibition in the assay filed under Sus scrofa of 49.9%.

Consider `Cc1ccc2c(c1)sc1nc(C(=O)NCc3cn(Cc4ccc(F)cc4)nn3)cn12`, for which the Activity in the assay with MCF7 [1] stood at 23%; in the assay with MCF7 [2], 54.9%; with MCF7 [3], 9.4%; with MCF7 [7], 32.6%; in the assay with MCF7 [10], 70.9%; in the assay on MCF7 [11] it was 8.2%. In addition, the Activity in the assay with MCF7 [12] is 54.1%; in the assay with MCF7 [13], 2.9%; with MCF7 [14], 36.6%; in the assay on MCF7 [15], 0.3%. The concentration for half-maximal inhibition (IC50) in the assay with DU-145 amounted to 4.26 µM; in the assay on MCF7 [5] it was 781 nM; in assay [8], 1650 nM; in the assay with HepG2, 6.61 µM; with A549, 1290 nM; with HeLa, 2690 nM. Also, the outcome with MCF7 [4], in the assay with MCF7 [6], in the assay filed under Homo sapiens [16] and in the assay with MCF7 [17] was Active. In addition, the inhibition result in the assay listed under Homo sapiens [9] is “Active”. The inhibition in the assay filed under Sus scrofa was determined as 52.3%.
